Assay outcomes (PubChem BioAssay)
This is a sample that favours compounds with a hit; in the whole collection about 3.5% have one here.
RGS4 pot = RGS4 potentiators or activators, primary screen, cell-based, HEK293 M3R inducible RGS4, calcium flux; B-score at 10 µM; carbachol calcium flux Fluo4; active compounds read low; AID 463111, 2010; actives 0.92% (n = 310,000);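 active = B-score of the integrated calcium signal more than 4 SD below the library mean, with starting fluorescence not abnormally high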;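 note: negative B-score means reduced calcium response which marks RGS4 activation or potentiation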
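Assay system: HEK293 FlpIn-TREx cells, stable M3R, doxycycline-inducible RGS4 / Probe or stimulus: carbachol, ECmax concentration / Times: overnight RGS4 induction, 30 min dye load 37 °C, 20 min compound RT / Signal: kinetic calcium fluorescence imaging with Fluo4-AM dye, 2 µM / Measure: Agonist-evoked peak-minus-minimum fluorescence over baseline, integrated ratio, B score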
MrgX1 antag = antagonists of human MrgX1 receptor, primary screen, HEK293 cells, Fluo-4 calcium flux; Mas-related G-protein coupled receptor member X1 (Homo sapiens), Q96LB2; B-score at 10 µM; AID 588676, 2011; actives 1.3% (n = 310,000); BAM8-22 antagonism; active compounds read low;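 active = calcium-response B-score plate-corrected more than 3 library SD below zero, starting fluorescence within 5 deviations, no agonist response on first addition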;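 note: peak minus trough fluorescence over baseline after final BAM8-22 challenge near maximal dose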
Target sequence (Q96LB2 whole entry, looked up): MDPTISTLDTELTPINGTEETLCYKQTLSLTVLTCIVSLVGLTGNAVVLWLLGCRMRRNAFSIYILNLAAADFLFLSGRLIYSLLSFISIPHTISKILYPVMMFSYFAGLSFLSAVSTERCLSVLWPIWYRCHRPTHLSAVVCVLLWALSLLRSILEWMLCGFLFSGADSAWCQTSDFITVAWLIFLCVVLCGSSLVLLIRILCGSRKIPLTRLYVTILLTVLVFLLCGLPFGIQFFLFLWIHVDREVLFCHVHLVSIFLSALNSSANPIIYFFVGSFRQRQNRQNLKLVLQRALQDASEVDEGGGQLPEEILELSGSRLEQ
MrgX1 PAM = positive allosteric modulators of MrgX1, primary screen, HEK293 cells, Fluo-4 calcium flux | B-score at 10 µM | Mas-related G-protein coupled receptor member X1 (Homo sapiens), Q96LB2 | FDSS; active compounds read high | actives 0.63% (n = 310,000);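 active = plate-corrected calcium response at least 3 library SD above typical, normal starting fluorescence, not activating the receptor alone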;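 note: compound read alongside a low EC10 to EC30 dose of BAM8-22 agonist; peak minus trough fluorescence over baseline measured at the second addition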
MrgX1 ag = agonists of human MrgX1 receptor, primary screen, HEK293 cells, Fluo-4 calcium flux. Mas-related G-protein coupled receptor member X1 (Homo sapiens), Q96LB2. B-score at 10 µM. Fluo-4 calcium fluorescence, agonist mode; active compounds read high. actives 0.44% (n = 310,000);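 active = calcium response B-score plate-corrected fluorescence ratio at least 3 library SD, with starting fluorescence B-score inside 5 SD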
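Test system: Stable human MrgX1 HEK293 cell line | Schedule: Overnight plating before 1 h dye loading | Read-out basis: Baseline-normalised fluorescence change ratio, B-scored | Detection: Kinetic calcium dye fluorescence, Fluo-4 NW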
RGS4 block = RGS4 inhibitors, primary screen, cell-based, HEK293 M3R inducible RGS4, calcium flux; Regulator of G-protein signaling 4 (Homo sapiens), P49798; Fluo-4 calcium flux; active compounds read high; triggered by carbachol at its EC20; B-score at 10 µM; actives 0.45% (n = 310,000); AID 463165, 2010;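 active = B-score, a plate-corrected calcium signal, over three deviations above library mean, with baseline fluorescence within five deviations of library mean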;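 note: RGS4 expression induced by doxycycline in cells with stable M3 receptor; B-score is computed from the integrated fluorescence ratio over baseline after carbachol; higher B-score means a larger calcium signal and so more RGS4 inhibition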
Target sequence (P49798 whole entry, looked up): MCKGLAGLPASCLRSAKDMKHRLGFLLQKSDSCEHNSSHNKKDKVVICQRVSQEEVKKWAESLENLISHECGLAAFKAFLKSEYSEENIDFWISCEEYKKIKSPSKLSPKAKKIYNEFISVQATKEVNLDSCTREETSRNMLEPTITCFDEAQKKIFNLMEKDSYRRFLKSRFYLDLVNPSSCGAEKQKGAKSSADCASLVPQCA
MrgX1 antag conf = MrgX1 receptor antagonists, duplicate retest, confirmation, HEK293 cells, Fluo-4 calcium flux; shares compounds with MrgX1 antag; BAM8-22 calcium flux; active compounds read low; remaining BAM8-22 calcium response % of control (active compounds read low), % at 10 µM; actives 19% (n = 2,300);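 active = remaining agonist calcium response no higher than 100% minus 3 SD of agonist-only control wells, with starting fluorescence near control levels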;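 note: agonist BAM8-22 given at a near maximal EC90 to ECmax level; peak minus minimum fluorescence divided by baseline after agonist addition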
HEK293 Ca flux = nonspecific calcium signal in parental HEK293, confirmation, counter-screen for MrgX1 antagonist project, parental HEK293 cells, Fluo-4 calcium flux; shares compounds with MrgX1 antag; Fluo-4 calcium fluorescence, FDSS; fluorescence ratio F(max-min)/F0 at 10 µM; actives 2% (n = 4,000);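 active = duplicate-averaged calcium fluorescence ratio at least three times the standard deviation of buffer wells, a nonspecific response in parental cells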
HEK293 Ca counter = calcium response in parental HEK293 cells, primary screen, counter-screen for MrgX1 allosteric activator project, cell-based, Fluo-4 calcium flux, duplicate. shares compounds with MrgX1 antag. fluorescence ratio F(max-min)/F0 at 10 µM. Fluo-4 fluorescence ratio; active compounds read high. actives 0.4% (n = 4,000);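 active = calcium fluorescence ratio, averaged over duplicates, at least 3 SD of the buffer-well ratio, meaning a nonspecific response in receptor-free cells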;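 note: untransfected parental HEK293 lacking MrgX1 used as counterscreen for MrgX1 allosteric activators; fluorescence change taken during the second addition on a kinetic imager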
HEK293 Ca cntr2 = calcium response in parental HEK293 cells, primary screen, counter-screen for MrgX1 agonist project, cell-based, Fluo-4 calcium flux, duplicate, agonist mode; Fluo-4 calcium fluorescence (FDSS); active compounds read high; fluorescence ratio F(max-min)/F0 at 10 µM; shares compounds with MrgX1 antag; actives 8.7% (n = 4,000);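 active = calcium fluorescence ratio at least three times the spread of buffer wells, meaning a non-specific response in parental cells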
An asterisk follows results filed as active; i = inactive; . = no result given; ! = not active in a repeat.

SMILES | RGS4 pot | MrgX1 antag | MrgX1 PAM | MrgX1 ag | RGS4 block | MrgX1 antag conf | HEK293 Ca flux | HEK293 Ca counter | HEK293 Ca cntr2
O=C(c1ccc(Cl)c(S(=O)(=O)N2CCOCC2)c1)N1CCN(c2ccccc2)CC1 | i | -4.6* | i | i | i | i | i | i | i
CCn1c(C)nc2cc(C(=O)N/N=C(\C)c3ccccc3O)ccc21 | i | i | i | i | i | . | . | . | .
Cc1c(-n2cc(C(=O)c3cc(Br)ccc3O)cc(C#N)c2=O)c(=O)n(-c2ccccc2)n1C | i | i | i | i | i | . | . | . | .
O=C(Nc1cccc(F)c1)Nc1ccnn1C1CCN(C(=O)c2cscn2)CC1 | i | -7.3* | i | i | i | i | i | i | i
COc1cc(CNn2cn[nH]c2=S)ccc1OCC(=O)NC(C)(C)C | i | -4.6* | i | i | i | i | i | i | i
CC(N)C12CC3CC(CC(C3)C1)C2 (stereo not given) | i | -5*! | i | i | i | i | i | i | i
CCCn1cc(SCC(=O)NCc2ccco2)c2ccccc21 | i | -9* | i | i | i | i | i | i | i
CC1(c2ccc(C#N)cc2)NC(=O)N(CC(=O)Nc2cc(S(=O)(=O)N3CCOCC3)ccc2Cl)C1=O (stereo not given) | i | -7.3* | i | i | i | i | i | i | i
COc1cccc(OC)c1C(=O)N1CCN(Cc2ccccc2C)CC1 | i | -4.6* | i | i | i | i | i | i | i
O=C(COc1ccccc1)N=C1SC2CS(=O)(=O)CC2N1c1ccc(F)cc1F (stereo not given) | i | i | i | i | i | . | . | . | .
CCOC(=O)CCC(=O)O[C@H]1[C@H](O[C@@H]2[C@@H](C)[C@H](O[C@H]3C[C@@](C)(OC)[C@@H](O)[C@H](C)O3)[C@@H](C)C(=O)O[C@H](CC)[C@@](C)(O)[C@H](O)[C@@H](C)C(=O)[C@H](C)C[C@@]2(C)O)O[C@H](C)C[C@@H]1N(C)C | i | -11* | i | i | i | i | i | i | i
COc1ccc(CCNC(=O)CN2C(=O)C3(OCCCO3)c3ccccc32)cc1OC | i | -5.4* | i | i | i | 84%* | i | i | i
CN(CCCNC(=O)c1cc2c(=O)[nH]c3ccccc3c2n1C)Cc1ccccc1 | i | -5.7* | i | i | i | i | i | i | i
Nc1nnnn1/N=C/c1ccccc1OCc1ccc(Cl)cc1 | i | i | i | i | i | . | . | . | .
Cc1ccc(CN2CCN(C(=O)c3ccncc3)CC2)cc1 | i | -4.7* | i | i | i | i | i | i | i
CCOC(=O)c1c(-c2ccccc2)nc2cc(C)ccn12 | i | i | i | i | i | . | . | . | .
Cn1c(=O)[nH]c(=O)c2c1nc(SCC(=O)O)n2CCCc1ccccc1 | i | -6.9* | i | i | i | 84%* | i | i | i
CC(C)CN(C(=O)c1ccco1)C1CCS(=O)(=O)C1 (stereo not given) | i | -4.9* | i | i | i | i | i | i | i
COc1ccc(NCc2ccsc2)cc1 | i | i | i | i | i | . | . | . | .
CCc1ccc(OCCSc2nc3ccccc3n2CC(=O)O)cc1 | i | i | i | i | i | . | . | . | .
S=C(NCc1ccncc1)Nc1ccc(Br)cc1Cl | i | -6.3* | i | i | i | 68%* | i | i | i
C(=N\Nc1nc(-c2ccccc2)cs1)/c1ccncc1 | i | i | i | i | i | . | . | . | .
Cc1ccc(C(=O)Nc2nnc(S(=O)(=O)N3CCCCCC3)s2)cc1 | i | i | i | i | i | . | . | . | .
Cc1ccc(C(C)C)c(OCC(=O)N2CCOCC2)c1 | i | -6* | i | i | i | i | i | i | i
Cc1nnc(NN2CCOCC2)[nH]c1=O | i | i | i | i | i | . | . | . | .
SMILES | RGS4 pot | MrgX1 antag | MrgX1 PAM | MrgX1 ag | RGS4 block | MrgX1 antag conf | HEK293 Ca flux | HEK293 Ca counter | HEK293 Ca cntr2
O=C1c2cccc3c(N4CCCCC4)ccc(c23)C(=O)N1c1cccc(O)c1 | i | -5.2* | i | i | i | i | i | i | i
CCN(CC)CCCNc1cc(C)nc2cc(-c3cccs3)nn12 | i | i | i | i | i | . | . | . | .
CCOC(=O)c1c(NC(C)=O)sc2c(OC)c(Br)ccc12 | i | i | i | i | i | . | . | . | .
Cc1cc(OC(C)C(=O)NCC(O)c2ccccc2)c2c(C)cc(=O)oc2c1 (stereo not given) | i | i | i | i | i | . | . | . | .
C(=N\n1cnnc1)/c1ccc2ncccc2c1 | i | -4.7* | i | i | i | i | i | i | i
Cc1ccc(OCC(=O)Nn2c(C)nc3ccccc3c2=O)c(C(C)C)c1 | i | -11* | i | i | i | i | i | i | i
Cc1ccc(C)c(C(=O)COC(=O)c2ccccc2N2C(=O)C3C4CCC(C4)C3C2=O)c1 (stereo not given) | i | -6* | i | i | i | i | i | i | i
COc1cccc(CN2CCN(Cc3ccon3)CC2CCO)c1 (stereo not given) | i | i | i | i | i | . | . | . | .
COCCn1c(C)cc(C(=O)CSc2ncn[nH]2)c1C | i | -5.1* | i | i | i | i | i | i | i
CCOC(=O)C1CCN(C(=O)CCC(=O)NNc2nc3ccccc3c3nc(C)nn23)CC1 | i | i | i | i | i | . | . | . | .
O=C(Nc1ccc(F)c(Cl)c1)Nc1cnccn1 | i | -6.2* | i | i | i | i | i | i | i
